The subject of one series is Candida parapsilosis. As to the kind of experiment: Antifungal activity against Candida parapsilosis ATCC 22019 at 35 degC after 48 hrs by broth microdilution test. The class given is functional. To be noted: Lodderomyces parapsilosis, ATCC 22019, 48 h; for MFC: read-out: MFC; for MIC: read-out: MIC. An outline of the steps:
(§1)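 Broth microdilution per NCCLS M27-A2. Stocks in 100% DMSO, diluted in RPMI 1640 with 0.165 M MOPS at pH 7.0; final range 0.25–128 µg/mL. Inoculum 1000–5000 cells/mL from SDA subcultures. […] C. parapsilosis ATCC22019 served as QC strain.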

Series [1] has as its system Candida albicans. The experiment in a line: Antifungal activity against Candida albicans ATCC 10261 at 35 degC after 48 hrs by broth microdilution test. The class given is functional. To be noted: Candida albicans, ATCC 10261, 48 h; for MIC: read-out: MIC; for MIC50: read-out: MIC50; for MIC90: read-out: MIC90. An outline of the steps:
as §1

Series [2] deals with Candida albicans. As to the kind of experiment: Antifungal activity against Candida albicans ATCC 10261 at 35 degC after 48 to 96 hrs by broth microdilution test. Format: functional. To be noted: for MFC: Candida albicans, ATCC 10261, read-out: MFC. An outline of the steps: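 Minimal fungicidal concentration for Candida. […] MFC is the lowest concentration allowing fewer than two colonies (99% killing).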
For orientation: Broth dilution looks for growth in wells or tubes with falling amounts of substance.

In series [3] the test system is Arthrodermataceae. The experiment in a line: Antifungal activity against dermatophytes at 28 degC after 7 days by broth microdilution test. Format: functional. To be noted: 168 h. Summed up:
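Ten clinical isolates (two M. canis, five M. gypseum, three T. mentagrophytes) tested by NCCLS M38-A broth microdilution in MOPS-buffered RPMI 1640, pH 7.0, over 0.25–128 µg/mL. Conidial/hyphal suspension from PDA slants (28 °C, 7 days) adjusted to 65–70% transmittance at OD530, then diluted 1:50.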

Series [4] deals with Arthrodermataceae. As to the kind of experiment: Antifungal activity against dermatophytes at 28 degC after 5 days by broth microdilution test. The note with it: for MFC: Arthrodermataceae.
Series [5] concerns Arthrodermataceae. As to the kind of experiment: Antifungal activity against dermatophytes at 28 degC after 48 to 96 hrs by broth microdilution test.
Series [6] in a line: Cytotoxicity against human U937 cells assessed as reduction of cell viability after 24 hrs by MTT assay. Format: cell-based, U-937. Summed up: (§2)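 U937 and K562 cells, from ATCC, plated at 5 × 10^4/mL in phenol-red-free RPMI-1640 with 20% FBS and penicillin/streptomycin. Compounds added 2 h later at 25–100 µg/mL, then 24 h at 37 °C. MTT at 1 mg/mL for 3 h, formazan dissolved in isopropanol with 0.1 N HCl, absorbance read at 570 nm. CC50 is the concentration reducing viability by 50% versus the drug-free control.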

The nature of series [7]: Cytotoxicity against human K562 cells after assessed as reduction of cell viability 24 hrs by MTT assay. The class given is cell-based. An outline of the steps:
as §2
Background: Tetrazolium dyes change colour on reduction, which living cells bring about.

In brackets after ≈: the same amount, converted by molar mass.

Broadly, the MFC is the lowest tested concentration that kills the fungus rather than only halting it. Usually MIC stands for the smallest concentration in the dilution series that meets the test's criterion for growth inhibition. The MIC50 is an inhibitory concentration at the 50% level, which refers to growth in some studies and to a panel of isolates in others. By MIC90 is commonly meant the lowest concentration that inhibits either 90% of growth or 90% of the strains tested, depending on the study. As to `Clc1ccc(C(OCCn2ccnc2)c2ccccc2)c(Cl)c1.O=[N+]([O-])O` (stereo not drawn), in the series with Candida parapsilosis, the minimum fungicidal concentration (MFC) was 32 µg/mL and the minimal inhibitory concentration (MIC) was 16 µg/mL. Also, in the series on Candida albicans [1], the MIC is 46.1 µg/mL, the MIC50 turned out to be 32 µg/mL and the MIC90 is 64 µg/mL. Moreover, in the series on Candida albicans [2], the MFC50 came to 128 µg/mL, the MFC90 is >256 µg/mL and the MFC amounted to 158 µg/mL. In the series with Arthrodermataceae [3], 7 µg/mL was the least that counted as inhibitory (MIC), the MIC50 is 8 µg/mL and the MIC90 was found to be 8 µg/mL. Besides, in the series on Arthrodermataceae [4], the MFC90 amounted to 8 µg/mL and the MFC came to 7.5 µg/mL. In the series with Arthrodermataceae [5], this molecule gave an MFC50 of 8 µg/mL.

Consider `Fc1ccc(C(CCn2ccnc2)Oc2c(Cl)cccc2Cl)cc1` (stereo not drawn), for which, in the series on Candida parapsilosis, the MFC was determined as 32 µg/mL (≈ 87.6 µM) and the MIC was 4 µg/mL (≈ 11 µM). Also, in the series on Candida albicans [1], the MIC stood at 36.1 µg/mL (≈ 98.8 µM), the MIC50 is 8 µg/mL (≈ 21.9 µM) and the MIC90 amounted to 64 µg/mL (≈ 175 µM). In the series with Candida albicans [2], the MFC50 was found to be 32 µg/mL (≈ 87.6 µM), the MFC90 amounted to 128 µg/mL (≈ 350 µM) and the minimum fungicidal concentration (MFC) is 78.9 µg/mL (≈ 216 µM). In the series on Arthrodermataceae [3], this molecule yielded a minimum inhibitory concentration (MIC) of 6.4 µg/mL (≈ 17.5 µM), an MIC50 of 8 µg/mL (≈ 21.9 µM) and an MIC90 of 8 µg/mL (≈ 21.9 µM). In the series on Arthrodermataceae [4], this molecule yielded an MFC90 of 16 µg/mL (≈ 43.8 µM) and an MFC of 15 µg/mL (≈ 41.1 µM). The molecule further had an MFC50 against Arthrodermataceae [5] of 16 µg/mL (≈ 43.8 µM).

In the case of `Clc1ccc(OC(CCn2cncn2)c2ccccc2)c(Cl)c1` (stereo not drawn), in the series on Candida parapsilosis, the MFC amounted to 64 µg/mL (≈ 184 µM) and the MIC turned out to be 32 µg/mL (≈ 91.9 µM). In the series on Candida albicans [1], the MIC is > 128 µg/mL, the MIC50 is > 128 µg/mL and the MIC90 was > 128 µg/mL. In addition, in the series on Candida albicans [2], the MFC50 is >128 µg/mL, the MFC90 was >128 µg/mL and the MFC is > 128 µg/mL. In the series with Arthrodermataceae [3], this molecule came in with an MIC of 22.4 µg/mL (≈ 64.3 µM), an MIC50 of 16 µg/mL (≈ 45.9 µM) and an MIC90 of 32 µg/mL (≈ 91.9 µM). In the series with Arthrodermataceae [4], the MFC90 was determined as 64 µg/mL (≈ 184 µM) and the minimum fungicidal concentration (MFC) turned out to be 44.8 µg/mL (≈ 129 µM). Besides, the MFC50 with Arthrodermataceae [5] was found to be 32 µg/mL (≈ 91.9 µM).

Turning to `Clc1cc(Cl)cc(OC(CCn2ccnc2)c2ccccc2)c1` (stereo not drawn), in the series on Candida parapsilosis, the minimum fungicidal concentration (MFC) was 4 µg/mL (≈ 11.5 µM) and the minimal inhibitory concentration (MIC) turned out to be 0.5 µg/mL (≈ 1.44 µM). Moreover, in the series on Candida albicans [1], the MIC turned out to be 13.8 µg/mL (≈ 39.7 µM), the MIC50 is 16 µg/mL (≈ 46.1 µM) and the MIC90 was found to be 16 µg/mL (≈ 46.1 µM). In the series on Candida albicans [2], the MFC50 is 32 µg/mL (≈ 92.2 µM), the MFC90 amounted to 64 µg/mL (≈ 184 µM) and the MFC turned out to be 29.8 µg/mL (≈ 85.8 µM). In the series with Arthrodermataceae [3], this molecule gave an MIC of 7.2 µg/mL (≈ 20.7 µM), an MIC50 of 8 µg/mL (≈ 23 µM) and an MIC90 of 8 µg/mL (≈ 23 µM). In addition, in the series with Arthrodermataceae [4], the MFC90 was 16 µg/mL (≈ 46.1 µM) and the MFC came out at 15 µg/mL (≈ 43.2 µM). The molecule also displayed an MFC50 against Arthrodermataceae [5] of 16 µg/mL (≈ 46.1 µM).

Turning to `Clc1cccc(Cl)c1OC(CCn1ccnc1)c1ccccc1` (stereo not drawn), in the series on Candida parapsilosis, the MFC came to 32 µg/mL (≈ 92.2 µM) and the minimal inhibitory concentration (MIC) was determined as 2 µg/mL (≈ 5.76 µM). Besides, in the series with Candida albicans [1], the MIC stood at 46.2 µg/mL (≈ 133 µM), the MIC50 came to 64 µg/mL (≈ 184 µM) and the MIC90 turned out to be 64 µg/mL (≈ 184 µM). Further, in the series with Candida albicans [2], the MFC50 was found to be 64 µg/mL (≈ 184 µM), the MFC90 was 64 µg/mL (≈ 184 µM) and the MFC was found to be 64 µg/mL (≈ 184 µM). In addition, in the series on Arthrodermataceae [3], the minimum inhibitory concentration (MIC) was 7.6 µg/mL (≈ 21.9 µM), the MIC50 is 8 µg/mL (≈ 23 µM) and the MIC90 came out at 8 µg/mL (≈ 23 µM). In the series with Arthrodermataceae [4], this molecule had an MFC90 of 32 µg/mL (≈ 92.2 µM) and a minimal fungicidal concentration (MFC) of 28.8 µg/mL (≈ 82.9 µM). Also, in the series on Arthrodermataceae [5], the MFC50 is 32 µg/mL (≈ 92.2 µM).

With `Cc1ccc(OC(CCn2ccnc2)c2ccc(Cl)cc2)c(C)c1` (stereo not drawn), the MFC with Candida parapsilosis stood at 32 µg/mL (≈ 93.9 µM); with Candida albicans [2] it was 28 µg/mL (≈ 82.1 µM); in the series with Arthrodermataceae [4] it was 58 µg/mL (≈ 170 µM). The minimum inhibitory concentration (MIC) was determined as 8 µg/mL (≈ 23.5 µM) in the series with Candida parapsilosis, 13.5 µg/mL (≈ 39.6 µM) with Candida albicans [1] and 32.5 µg/mL (≈ 95.3 µM) in the series on Arthrodermataceae [3]. Also, the MIC50 was determined as 16 µg/mL (≈ 46.9 µM) with Candida albicans [1] and 32 µg/mL (≈ 93.9 µM) with Arthrodermataceae [3]. Moreover, the MIC90 came to 16 µg/mL (≈ 46.9 µM) with Candida albicans [1] and 32 µg/mL (≈ 93.9 µM) with Arthrodermataceae [3]. Further, the MFC50 against Candida albicans [2] was found to be 32 µg/mL (≈ 93.9 µM); in the series with Arthrodermataceae [5], 64 µg/mL (≈ 188 µM). The MFC90 came out at 32 µg/mL (≈ 93.9 µM) against Candida albicans [2] and 64 µg/mL (≈ 188 µM) with Arthrodermataceae [4].

By CC50 is commonly meant the concentration at which the toxic effect on the cells reaches its halfway point. On to `Cc1ccc(C(CCn2ccnc2)Oc2ccc(C)cc2Cl)cc1` (stereo not drawn), for which, in the series with Candida parapsilosis, the MFC is 8 µg/mL (≈ 23.5 µM) and the minimal inhibitory concentration (MIC) came to 4 µg/mL (≈ 11.7 µM). In the series with Candida albicans [1], the MIC was 6.5 µg/mL (≈ 19.1 µM), the MIC50 is 8 µg/mL (≈ 23.5 µM) and the MIC90 is 8 µg/mL (≈ 23.5 µM). For the same molecule, in the series with Candida albicans [2], the MFC50 was 32 µg/mL (≈ 93.9 µM), the MFC90 was found to be 32 µg/mL (≈ 93.9 µM) and the MFC stood at 24 µg/mL (≈ 70.4 µM). The CC50 at 24 h in series [6] came out at 151 µM. The CC50 at 24 h in series [7] came to 123 µM.

`Clc1ccc(C(CCn2cncn2)Oc2ccc(Cl)cc2Cl)cc1` (stereo not drawn): in the series with Candida parapsilosis, the MFC amounted to 64 µg/mL (≈ 167 µM) and the MIC worked out at 32 µg/mL (≈ 83.6 µM). Besides, in the series with Candida albicans [1], the minimum inhibitory concentration (MIC) was > 128 µg/mL, the MIC50 was > 128 µg/mL and the MIC90 was > 128 µg/mL. Further, in the series on Candida albicans [2], the MFC50 was >128 µg/mL, the MFC90 is >128 µg/mL and the minimal fungicidal concentration (MFC) is > 128 µg/mL. In the series on Arthrodermataceae [3], this molecule yielded an MIC of 10.4 µg/mL (≈ 27.2 µM), an MIC50 of 8 µg/mL (≈ 20.9 µM) and an MIC90 of 16 µg/mL (≈ 41.8 µM). In the series on Arthrodermataceae [4], the MFC90 was >128 µg/mL and the minimum fungicidal concentration (MFC) turned out to be 138 µg/mL (≈ 360 µM). The same molecule yielded an MFC50 against Arthrodermataceae [5] of 32 µg/mL (≈ 83.6 µM).
